Screening data (PubChem BioAssay)
ADAM10 inh: ADAM10 inhibition, QFRET primary screen | O14672 | recombinant ADAM10, EDANS/DABCYL FRET peptide cleavage, 3 h | inhibition, % at 7 µM | 370,000 tested, 0.62% active | AID 720582;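 active means inhibition above a per-campaign cutoff equal to the mean of compounds falling between control-based bounds plus 3 SD, cut at about 20% in these data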
NR2E3 ag-1: human photoreceptor-specific nuclear receptor agonism. Q9Y5X4. CHO-S Gal4-NCOR/VP16-NR2E3 two-hybrid, luciferase. inhibition of corepressor binding, % at 3.98 µM. 360,000 tested, 0.35% active. AID 602229;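 active means inhibition above the mean of all tested compounds plus 3 SD, cut at about 70% in these data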;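 further: higher means lower luciferase signal from less NR2E3 corepressor binding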
JMJD2C inh: inhibitors of human GASC-1 (JMJD2C) demethylase; Q9H3R0; GST-JMJD2C(1-420) H3K9me3 demethylation, DELFIA europium; inhibition, % at 2.35 µM; 330,000 tested, 0.069% active; AID 2099;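 active means more than half of a compound's replicate wells show inhibition beyond 50%, single wells judged on their own value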;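 further: signal counts dimethyl H3K9 product captured on neutravidin plate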
proKLK7 act: activates the human kallikrein-7 zymogen; 370,000 tested, 0.9% active; AID 652039; activation, % at 7 µM; purified proKLK7, EDANS-DABCYL substrate fluorescence; 100% is mature enzyme control, 0% vehicle; P49862;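 active means activation above the mean of all tested compounds plus 3 SD, computed per campaign excluding outliers beyond control limits, cut at about 13% in these data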
NR2E3 ag-2: NR2E3 (human) agonism; GST-NR2E3/biotin-RetCOR TR-FRET, 1536-well; inhibition of corepressor binding, % at 4.78 µM; 320,000 tested, 0.12% active;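 active means percent inhibition above the cutoff of mean plus 3 SD of all tested compounds, set per screening campaign, cut at about 20% in these data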
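Material: NR2E3–RetCOR corepressor complex / Incubation: Compound–protein incubation for 5 h at 4 °C / Dosing: compound at 4.8 µM, single dose / Detection: time-resolved FRET / Benchmarks: high control biotin, low control 0.6% DMSO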
ADAM17 inh: ADAM17 inhibition, QFRET primary screen; recombinant ADAM17, EDANS/DABCYL FRET peptide cleavage; inhibition, % at 6.95 µM; 370,000 tested, 0.83% active;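 active means inhibition above the mean of compounds lying between control limits plus 3 SD, set per campaign, cut at about 8.5% in these data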
Target sequence (P78536 215-824 limits assumed): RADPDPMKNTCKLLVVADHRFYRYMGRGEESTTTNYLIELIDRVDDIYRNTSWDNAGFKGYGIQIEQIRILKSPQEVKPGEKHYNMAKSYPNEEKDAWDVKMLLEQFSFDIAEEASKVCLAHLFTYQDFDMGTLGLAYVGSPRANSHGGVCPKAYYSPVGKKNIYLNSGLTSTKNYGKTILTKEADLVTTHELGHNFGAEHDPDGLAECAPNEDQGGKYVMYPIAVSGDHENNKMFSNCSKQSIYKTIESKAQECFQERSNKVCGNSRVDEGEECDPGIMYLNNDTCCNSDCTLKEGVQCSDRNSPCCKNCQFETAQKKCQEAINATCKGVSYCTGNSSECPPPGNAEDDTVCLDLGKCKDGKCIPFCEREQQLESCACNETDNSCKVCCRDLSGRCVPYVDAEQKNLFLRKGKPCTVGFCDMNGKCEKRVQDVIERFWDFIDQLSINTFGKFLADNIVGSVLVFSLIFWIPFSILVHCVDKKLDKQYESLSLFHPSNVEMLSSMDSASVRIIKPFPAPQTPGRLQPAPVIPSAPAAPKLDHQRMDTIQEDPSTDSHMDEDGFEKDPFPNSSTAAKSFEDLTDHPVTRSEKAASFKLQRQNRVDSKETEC
ADAM10 confirm: confirmation of inhibitors of human ADAM10; 2,100 tested, 1% active; ADAM10 QFRET peptide cleavage, EDANS fluorescence; inhibition, % at 6.95 µM; shares compounds with ADAM10 inh;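 active means inhibition above about 20% chosen separately for each screening run, limit read from the data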
ADAM17 ctr: inhibits human ADAM17 in ADAM10 exosite counter-screen | shares compounds with ADAM10 inh | ADAM17 QFRET peptide cleavage, EDANS fluorescence | inhibition, % at 6.95 µM | 2,100 tested, 0.5% active | AID 743214;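 active means mean triplicate inhibition above the solvent-only control wells' mean plus 3 SD, cut at about 12% in these data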
ADAM10 ctr: inhibits human ADAM10 in ADAM17 exosite counter-screen; inhibition, % at 6.95 µM; shares compounds with ADAM17 inh; AID 743256; recombinant ADAM10, EDANS/DABCYL FRET peptide cleavage, 3 h; 2,900 tested, 47% active;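 active means mean inhibition over the triplicate runs exceeds the activity threshold set in the earlier primary screen, cut at about 20% in these data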
ADAM17 confirm: human ADAM17 inhibition, confirmation | shares compounds with ADAM17 inh | recombinant ADAM17, EDANS/DABCYL QFRET peptide cleavage | inhibition, % at 6.95 µM | 2,900 tested, 65% active | AID 743257;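 active means mean inhibition across replicates above the hit cutoff set in the primary screen, cut at about 8.5% in these data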
Each line names hits and unclear results; the compound was inactive in the other large screens (follow-up assays come after a bar, where shown). In the library only some 2.5% were active in any assay of this set; here they are far more common.

Cc1cc(Cl)ccc1OC(C)C(=O)N1CCCN(C(=O)C(C)Oc2ccc(Cl)cc2C)CC1 (stereo not drawn)	ADAM10 inh 26, ADAM17 inh 15 | ADAM10 confirm inactive | ADAM17 ctr inactive | ADAM10 ctr 29 | ADAM17 confirm 18
CCOC(=O)[C@@]12CN(C(=O)OC(C)(C)C)CC=C1N(Cc1ccc(OC)cc1)C(=O)[C@H]2CC(=O)N1CCN(C(=O)c2ccco2)CC1	none (no result: NR2E3 ag-1, JMJD2C inh, NR2E3 ag-2)
COc1ccc(-c2nn(-c3ccccc3)cc2CNC(=O)c2cccc([N+](=O)[O-])c2)cc1	ADAM10 inh 21 | ADAM10 confirm inactive | ADAM17 ctr inactive
COc1ccc2sc(-c3ccc(S(C)(=O)=O)cc3)c(C(=O)NCCCN3CCCC3=O)c2c1	none (no result: JMJD2C inh, NR2E3 ag-2)
Cc1cc(Cn2nc(-c3ccccc3)cc2C(=O)NCc2cccc(Br)c2)on1	ADAM10 inh 37, ADAM17 inh 11 | ADAM10 confirm inactive | ADAM17 ctr inactive | ADAM10 ctr 24 | ADAM17 confirm 16
Cc1ccc2oc(=O)cc(CN3CC(C)OC(C)C3)c2c1 (stereo not drawn)	none
COc1ccc(NC(=O)CN(C)C(=O)c2cn(-c3ccccc3)nc2-c2ccc(Cl)cc2)cc1	ADAM10 inh 20.4, JMJD2C inh inconclusive, ADAM17 inh 10.1 | ADAM10 confirm inactive | ADAM17 ctr inactive | ADAM10 ctr 38.5 | ADAM17 confirm 17.7
COc1cccc(OC)c1C(=O)OCC(=O)Nc1ccc(OC(F)(F)F)cc1	ADAM10 inh 27.3, ADAM17 inh 10.3 | ADAM10 confirm inactive | ADAM17 ctr inactive | ADAM10 ctr inactive | ADAM17 confirm inactive
CC(=O)N/C(=C\c1ccccc1)C(=O)OCc1cc(C)ccc1C	none
CN(C)c1ccc(NC(=O)c2cn(-c3ccccc3)nc2-c2cccs2)cc1	ADAM10 inh 28.2, ADAM17 inh 13.3 | ADAM10 confirm inactive | ADAM17 ctr inactive | ADAM10 ctr inactive | ADAM17 confirm 9.7
CCC(=O)c1ccccc1OCC(=O)Nc1c(C)cccc1C	none
COC(=O)CCCCC1SCC(NC(=O)OC)C1NC(=O)OC (stereo not drawn)	none
Cc1nnc(SCC(=O)NC2(C#N)CCCCC2)n1N	none (no result: JMJD2C inh, NR2E3 ag-2)
COc1ccc(N(C)S(=O)(=O)c2cccc(C(=O)Nc3cc(OC)ccc3OC)c2)cc1	ADAM10 inh 20.5 | ADAM10 confirm inactive | ADAM17 ctr inactive
CN(Cc1cccs1)C(=O)CCc1ccc(S(=O)(=O)N2CCOCC2)cc1	ADAM17 inh 11 | ADAM10 ctr inactive | ADAM17 confirm inactive
CC1CCN(Cc2cc(=O)oc3cc4c(cc23)CCCC4)CC1	none
C/C(CC(=O)Nc1ccc(Cl)c(Cl)c1)=N\NC(=O)Cc1ccccc1	none
COc1cccc(CCc2nnc(CCC(=O)NC(C)c3c(C)nn(C)c3C)o2)c1 (stereo not drawn)	none
CCC(C)[C@H](NC(=O)C1COC(O)([C@H](Cc2ccccc2)NC(=O)[C@@H](NC(=O)OCc2ccccc2)C(C)C)CN1C)C(=O)N[C@H](C(=O)OC)C(C)C (stereo partly drawn)	none (no result: NR2E3 ag-1, JMJD2C inh, proKLK7 act, NR2E3 ag-2)
CC(C)c1ccc(C(=O)NCCCNC(=O)c2cnccn2)cc1	ADAM10 inh 51 | ADAM10 confirm inactive | ADAM17 ctr inactive
C[C@@H](c1ccccc1)N1C[C@@H](COCc2ccccc2)Oc2cc(N3CC[C@H](O)C3)ccc2S1(=O)=O	none (no result: JMJD2C inh, NR2E3 ag-2)
